ChEMBL document CHEMBL3593164, “Rational Design and Synthesis of Thioridazine Analogues as Enhancers of the Antituberculosis Therapy” (J Med Chem, 2015)

Key:
[1] = test system: Mycobacterium tuberculosis; experiment: Inhibition of multidrug resistance efflux pump in Mycobacterium tuberculosis H37Rv assessed as reduction in rifampin MIC at 4 ug/ml after 7 days by two-dimensional broth microdilution checkerboard assay
How it was run: (§1)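 M. tuberculosis H37Rv two-dimensional broth microdilution checkerboard. MICs of INH, RIF, AMK, OFX or EtBr were determined without and with graded sub-inhibitory compound concentrations, starting at ½ MIC. Where MIC was undeterminable, the highest concentration still permitting growth was taken as ½ MIC. FIC = MIC of antibacterial in combination / MIC alone. FIC ≤0.25 was scored as synergism and ≥2 as antagonism.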

[2] = test system: Mycobacterium tuberculosis; experiment: Inhibition of multidrug resistance efflux pump in Mycobacterium tuberculosis H37Rv assessed as rifampin MIC at 1 ug/ml after 7 days by two-dimensional broth microdilution checkerboard assay; details: 168 h; how it was run: as §1
[3] = test system: Mycobacterium tuberculosis; experiment: Inhibition of multidrug resistance efflux pump in Mycobacterium tuberculosis H37Rv assessed as reduction in ethidium bromide MIC at 32 ug/ml after 7 days by two-dimensional broth microdilution checkerboard assay; how it was run: as §1
[4] = test system: Mycobacterium tuberculosis; experiment: Inhibition of multidrug resistance efflux pump in Mycobacterium tuberculosis H37Rv assessed as reduction in amikacin MIC at 128 ug/ml after 7 days by two-dimensional broth microdilution checkerboard assay
[5] = test system: Mycobacterium tuberculosis; experiment: Inhibition of multidrug resistance efflux pump in Mycobacterium tuberculosis H37Rv assessed as rifampin MIC at 0.94 ug/ml after 7 days by two-dimensional broth microdilution checkerboard assay; details: 168 h
How it was run: (§2)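 M. tuberculosis H37Rv ATCC27294. MICs of INH, RIF, AMK, OFX and EtBr were determined alone and with sub-inhibitory concentrations of test compound by two-dimensional broth microdilution checkerboard. Where a compound's MIC was not determinable, the highest concentration still allowing growth was taken as ½ MIC. FIC = MIC in combination / MIC alone. FIC ≤0.25 was scored as synergism and ≥2 as antagonism.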

[6] = test system: Mycobacterium tuberculosis; experiment: Inhibition of multidrug resistance efflux pump in Mycobacterium tuberculosis H37Rv assessed as amikacin MIC at 7.5 ug/ml after 7 days by two-dimensional broth microdilution checkerboard assay; details: 168 h; how it was run: as §1
[7] = test system: Mycobacterium tuberculosis; experiment: Inhibition of multidrug resistance efflux pump in Mycobacterium tuberculosis H37Rv assessed as ofloxacin MIC at 0.47 ug/ml after 7 days by two-dimensional broth microdilution checkerboard assay; details: 168 h; how it was run: as §2
[8] = test system: Mycobacterium tuberculosis; experiment: Inhibition of multidrug resistance efflux pump in Mycobacterium tuberculosis H37Rv assessed as ethidium bromide MIC at 3.75 ug/ml after 7 days by two-dimensional broth microdilution checkerboard assay; details: 168 h; how it was run: as §2
[9] = test system: Mycobacterium tuberculosis; experiment: Inhibition of multidrug resistance efflux pump in Mycobacterium tuberculosis H37Rv assessed as amikacin MIC at 0.94 ug/ml after 7 days by two-dimensional broth microdilution checkerboard assay; details: 168 h; how it was run: as §2
[10] = test system: Mycobacterium tuberculosis; experiment: Inhibition of multidrug resistance efflux pump in Mycobacterium tuberculosis H37Rv assessed as reduction in ethidium bromide MIC at 7.5 ug/ml after 7 days by two-dimensional broth microdilution checkerboard assay; how it was run: as §1
[11] = test system: Mycobacterium tuberculosis; experiment: Inhibition of multidrug resistance efflux pump in Mycobacterium tuberculosis H37Rv assessed as reduction in amikacin MIC at 7.5 ug/ml after 7 days by two-dimensional broth microdilution checkerboard assay; how it was run: as §1
[12] = test system: Mycobacterium tuberculosis; experiment: Inhibition of multidrug resistance efflux pump in Mycobacterium tuberculosis H37Rv assessed as rifampin MIC at 0.23 ug/ml after 7 days by two-dimensional broth microdilution checkerboard assay; details: 168 h; how it was run: as §2
[13] = test system: Mycobacterium tuberculosis; experiment: Inhibition of multidrug resistance efflux pump in Mycobacterium tuberculosis H37Rv assessed as isoniazid MIC at 0.12 ug/ml after 7 days by two-dimensional broth microdilution checkerboard assay; details: 168 h; how it was run: as §2
[14] = test system: Mycobacterium tuberculosis; experiment: Inhibition of multidrug resistance efflux pump in Mycobacterium tuberculosis H37Rv assessed as reduction in rifampin MIC at 7.5 ug/ml after 7 days by two-dimensional broth microdilution checkerboard assay; how it was run: as §1
[15] = test system: Mycobacterium tuberculosis; experiment: Inhibition of multidrug resistance efflux pump in Mycobacterium tuberculosis H37Rv assessed as amikacin MIC at 0.23 ug/ml after 7 days by two-dimensional broth microdilution checkerboard assay; details: 168 h; how it was run: as §2

SMILES: COc1ccc(N(CCC2CCCCN2C)C(C)C)cc1OC (racemic)
- fold change (FC) [1]: 4

SMILES: CN1CCCCC1CCn1c2ccccc2c2ccccc21 (racemic)
- MIC [2]: 1 µg/mL
- fold change (FC) [3]: 4

SMILES: CN1CCCCC1CCn1ccc2ccc(Br)cc21 (racemic)
- fold change (FC) [4]: >128

SMILES: CSc1ccc2c(c1)N(CCC1CCCCN1C)c1ccccc1S2 (stereo not given) [THIORIDAZINE]
- MIC [5]: 1 µg/mL
- MIC [6]: < 0.0156 µg/mL
- MIC [7]: 1 µg/mL
- MIC [8]: 3.12 µg/mL
- MIC [9]: 1 µg/mL
- fold change (FC) [10]: >64
- fold change (FC) [11]: >128
- MIC [12]: 1 µg/mL
- MIC [13]: 0.1 µg/mL
- fold change (FC) [14]: >64
- MIC [15]: 1 µg/mL
